Usually IC50 stands for the concentration that gives 50% inhibition.

Our source for the IC50 values is ChEMBL document CHEMBL1159325, “Pseudoirroratin A, a new cytotoxic ent-kaurene diterpene from Isodon pseudo-irrorata” (J Nat Prod, 2002).

Holding throughout (format): functional, cell-based
Experiment [1] relates to LNCaP. The experiment can be described thus: Cytotoxicity against human LNCAP cells by MTT assay. Summed up:
(§1)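 Cytotoxicity was run on human cell lines (Lu1, SW626, LNCaP, KB, and the HOG.R5 reporter line derived from parental HOS cells) following a previously established protocol. Camptothecin served as the positive control, and results were expressed as IC50.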
A general note: Tetrazolium dyes change colour on reduction, which living cells bring about.

Experiment [2] relates to SW626. The experiment can be described thus: Cytotoxicity against human SW626 cells by MTT assay. Summed up: as §1
The subject of experiment [3] is Lu1. The experiment can be described thus: Cytotoxicity against human Lu1 cells by MTT assay. A digest of the protocol: as §1
Experiment [4] has as its system KB. The experiment can be described thus: Cytotoxicity against human KB cells by MTT assay. A digest of the protocol: as §1
A short description of experiment [5]: Cytotoxicity against human HOG.R5 cells by MTT assay. A digest of the protocol: as §1
The test system of experiment [6] is HOS. The experiment can be described thus: Cytotoxicity against human HOS cells by MTT assay.

In the case of `CC[C@@]1(O)C(=O)OCc2c1cc1n(c2=O)Cc2cc3ccccc3nc2-1` [CAMPTOTHECIN], the IC50 in experiment [1] stood at 86.1 nM; in experiment [2], 28.7 nM; in experiment [3], 28.7 nM; in experiment [4] it was 28.7 nM; in experiment [5], 28.7 nM.

As for `C=C1C(=O)[C@]23[C@H](O)C[C@@H]4C(C)(C)CCC[C@]45CO[C@](O)(C[C@@H]1[C@H]2O)[C@@H]53` [PSEUDOIRRORATIN A], the IC50 in experiment [1] came out at 2590 nM; in experiment [2] it was 570 nM; in experiment [3], 750 nM; in experiment [4], 2590 nM; in experiment [6], 1440 nM.
